Data from ChEMBL document CHEMBL2021903, “3-Deoxy-3,4-dehydro analogs of XM462. Preparation and activity on sphingolipid metabolism and cell fate” (Bioorg Med Chem, 2012).
Calls of active or inactive are those of the source. The calls are words filed in the database; no cut-off is given here.

Key:
[1] = system: HCT-116; assay: Induction of apoptosis in human HCT116 cells at 30 uM after 14 hrs by Annexin V-propidium iodide staining based flow cytometry; assay type: functional, cell-based
Procedure, shortened: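 HCT116 (clone 40–16) in low-glucose DMEM with 10% FBS and 1% penicillin–streptomycin, seeded 2.5×10⁵ cells/mL. After 24 h, medium replaced with compound-containing medium; ethanol vehicle to controls. After incubation, cells PBS-washed, trypsinized, stained with Annexin V and propidium iodide, analysed by flow cytometry. Mean ± SD, 3 experiments in triplicate.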

[2] = target: T1, Acid ceramidase (Homo sapiens) (UniProt Q13510); assay: Inhibition of aCDase in Moh.pAS AcCer10X cells using RBM14C16 as substrate at 16 uM after 1 hr by HPLC-FD analysis; assay type: cell-based
T1 sequence (whole entry): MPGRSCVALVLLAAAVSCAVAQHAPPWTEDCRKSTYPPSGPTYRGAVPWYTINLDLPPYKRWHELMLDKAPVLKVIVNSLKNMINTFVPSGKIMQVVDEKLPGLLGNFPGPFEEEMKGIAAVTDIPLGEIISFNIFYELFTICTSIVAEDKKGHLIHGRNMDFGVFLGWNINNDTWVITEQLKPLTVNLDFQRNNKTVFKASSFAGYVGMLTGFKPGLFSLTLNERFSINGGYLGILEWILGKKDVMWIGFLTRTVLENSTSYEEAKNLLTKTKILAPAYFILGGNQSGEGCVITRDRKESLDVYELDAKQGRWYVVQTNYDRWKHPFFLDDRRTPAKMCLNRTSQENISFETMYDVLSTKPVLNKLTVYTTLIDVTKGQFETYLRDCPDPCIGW

[3] = target: T1, Acid ceramidase (Homo sapiens); assay: Inhibition of aCDase using RBM14C16 as substrate at 16 uM after 1 hr by HPLC-FD analysis

| SMILES | Activity [1] | inhibition [2] [%] | inhibition [3] [%] |
| --- | --- | --- | --- |
| CCCCCCCCCCCCC/C=C/[C@@H](O)[C@H](CO)NC(=O)CCCCCCC | Active | – | – |
| CCCCCCCCCCCCC/C=C/[C@@H](O)[C@H](CO)NC(=O)C(C)(C)C | – | 50 | 50 |
| CCCCCCCCCCCCCCC[C@@H](O)[C@H](CO)NC(=O)C(C)(C)C | – | 50 | 50 |
